In ChEMBL document CHEMBL4028907, “Semisynthesis and Biological Evaluation of Xanthone Amphiphilics as Selective, Highly Potent Antifungal Agents to Combat Fungal Resistance” (J Med Chem, 2017) one finds MIC, Activity and Selectivity Index data, which are given here for two compounds.

The subject of test [1] is Fusarium solani. In words: Antifungal activity against Fusarium solani 52628 after 48 hrs by two fold serial dilution method. The format is functional. The following applies: Fusarium solani, 52628, 48 h. In short, it runs like this: (§1)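 Moulds grown on potato dextrose agar, 30 °C, 4 days; inoculum adjusted to about 5×10^3 CFU/mL. Two-fold serial dilutions in RPMI-1640 broth, 100 to 0.78 μg/mL final, mixed with equal volume of cell suspension; incubated 30 °C, 48 h. MIC = lowest concentration inhibiting growth, judged visually and by OD530.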

Test [2] relates to Candida albicans. Kind of test: Fungicidal activity against drug resistant Candida albicans DF2672R at 8 times MIC after 24 hrs by time kill assay relative to control. The format is functional. An outline of the steps:
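Cells at 10^5–10^6 CFU/mL exposed to 1×, 2×, 4× or 8× MIC at 35 °C. Samples taken at 0.5, 1, 2, 4, 8 and 24 h, serially diluted in PBS and plated on SDA. CFU counted after 24 h at 35 °C; biological replicates.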

Test [3] has as its system Aspergillus brasiliensis. In words: Antifungal activity against Aspergillus brasiliensis TCC16404 after 48 hrs by two fold serial dilution method. Format: functional. Particulars: TCC16404, 48 h. An outline of the steps:
as §1

The test system of test [4] is Fusarium oxysporum. In words: Antifungal activity against Fusarium oxysporum MYA3461 after 48 hrs by two fold serial dilution method. Format: functional. Particulars: MYA3461, 48 h. An outline of the steps: as §1
The test system of test [5] is Aspergillus fumigatus. In words: Antifungal activity against Aspergillus fumigatus TCC MYA3626 after 48 hrs by two fold serial dilution method. The following applies: TCC MYA3626, 48 h. Format: functional. In short, it runs like this:
as §1

The test system of test [6] is Candida albicans. In words: Antifungal activity against Candida albicans DF1976R after 24 hrs by two fold serial dilution method. Format: functional. In short, it runs like this:
(§2)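 Candida grown on Sabouraud dextrose agar at 35 °C for 24 h, adjusted to ~5×10^3 CFU/mL. Two-fold dilutions from 100 to 0.78 μg/mL in Sabouraud dextrose broth, incubated at 35 °C for 24 h. MIC is the lowest concentration inhibiting growth by eye and by OD600. CLSI-based with minor modifications.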

The test system of test [7] is Fusarium solani. Kind of test: Antifungal activity against Fusarium solani MYA3636 after 48 hrs by two fold serial dilution method. Format: functional. Particulars: MYA3636, 48 h. An outline of the steps: as §1
Test [8] relates to Candida albicans. Kind of test: Antifungal activity against drug resistant Candida albicans DF2672R infected C57BL6 mouse cornea at 5% administered topically for every 20 mins during the first hour and every 1 hr during the next 6 hrs by serial dilution method. The format is functional. An outline of the steps: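 C57BL6 mice aged 7–8 weeks (19–23 g), immunosuppressed with cyclophosphamide 100 mg/kg ip at 4 days and 1 day before infection and on day 1 after. Left cornea scratched under xylazine/ketamine, then 20 μL of ~5×10^7 CFU/mL yeast in PBS applied. Treatment started 1 day later; PBS served as control; four mice per group. Corneal fungal load counted by serial dilution plating on SDA.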

Test [9] deals with Candida albicans. Kind of test: Antifungal activity against Candida albicans ATCC11651 after 24 hrs by two fold serial dilution method. The format is functional. The following applies: ATCC11651, 24 h. In short, it runs like this:
as §2

Test [10] has as its system Candida albicans. Kind of test: Antifungal activity against Candida albicans ATCC90028 after 24 hrs by two fold serial dilution method. Particulars: ATCC90028, 24 h. The format is functional. In short, it runs like this:
as §2

In test [11] the test system is Candida albicans. Kind of test: Antifungal activity against Candida albicans ATCC24433 after 24 hrs by two fold serial dilution method. The format is functional. Particulars: ATCC24433, 24 h. An outline of the steps:
as §2

Test [12] has as its system Aspergillus flavus. Kind of test: Antifungal activity against Aspergillus flavus TCC MYA3631 after 48 hrs by two fold serial dilution method. Format: functional. Particulars: TCC MYA3631, 48 h. An outline of the steps: as §1
The nature of test [13]: Selectivity index, ratio of HC50 for New Zealand white rabbit RBC to MIC for Candida albicans ATCC 10231.
The test system of test [14] is Fusarium solani. Kind of test: Antifungal activity against Fusarium solani 62877 after 48 hrs by two fold serial dilution method. The format is functional. Particulars: Fusarium solani, 62877, 48 h. An outline of the steps:
as §1

Test [15] deals with Candida albicans. Kind of test: Antifungal activity against Candida albicans ATCC 10231 after 24 hrs by two fold serial dilution method. The format is functional. Particulars: ATCC 10231, 24 h. In short, it runs like this:
as §2

Test [16] concerns Aspergillus flavus. In words: Antifungal activity against Aspergillus flavus TCC 204304 after 48 hrs by two fold serial dilution method. Particulars: TCC 204304, 48 h. Format: functional. In short, it runs like this:
as §1

The subject of test [17] is Fusarium solani. Kind of test: Antifungal activity against Fusarium solani 46492 after 48 hrs by two fold serial dilution method. Format: functional. Particulars: Fusarium solani, 46492, 48 h. In short, it runs like this:
as §1

In test [18] the test system is Candida albicans. In words: Antifungal activity against drug resistant Candida albicans DF2672R after 24 hrs by two fold serial dilution method. Format: functional. An outline of the steps: as §2
In test [19] the test system is Aspergillus fumigatus. Kind of test: Antifungal activity against Aspergillus fumigatus TCC 90906 after 48 hrs by two fold serial dilution method. The format is functional. Particulars: TCC 90906, 48 h. In short, it runs like this: as §1
The subject of test [20] is Fusarium oxysporum. Kind of test: Antifungal activity against Fusarium oxysporum 64530 after 48 hrs by two fold serial dilution method. The format is functional. Particulars: Fusarium oxysporum, 64530, 48 h. An outline of the steps:
as §1

In test [21] the test system is Staphylococcus aureus. In words: Antibacterial activity against methicillin resistant Staphylococcus aureus DM9808R by two fold serial dilution method. Format: functional. An outline of the steps:
(§3)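 Broth microdilution per CLSI guidelines with minor modifications, run in Mueller−Hinton broth; MIC is the lowest concentration giving no visible growth.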

The test system of test [22] is Bacillus cereus. Kind of test: Antibacterial activity against Bacillus cereus ATCC11778 by two fold serial dilution method. The format is functional. In short, it runs like this:
(§4)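 Broth microdilution (CLSI, minor modifications) in Sabouraud dextrose, Mueller−Hinton or RPMI 1640 broth; two-fold serial dilutions of compound from stock to final 100 to 0.78 μg/mL. MIC taken as lowest concentration giving no visible growth.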

Test [23] relates to Pseudomonas aeruginosa. Kind of test: Antibacterial activity against Pseudomonas aeruginosa DM23155 by two fold serial dilution method. The format is functional. In short, it runs like this:
as §4

The test system of test [24] is Klebsiella pneumoniae. Kind of test: Antibacterial activity against Klebsiella pneumoniae DM4299 by two fold serial dilution method. The format is functional. In short, it runs like this: as §4
Test [25] deals with Staphylococcus aureus. Kind of test: Antibacterial activity against methicillin resistant Staphylococcus aureus DM21455 by two fold serial dilution method. Format: functional. In short, it runs like this: as §3
Test [26] relates to Staphylococcus aureus. Kind of test: Antibacterial activity against Staphylococcus aureus DM4001R by two fold serial dilution method. Format: functional. An outline of the steps:
as §4

Values after ≈ are worked out from the molar mass of the structure shown. Active and inactive are the calls of the source. No cut-off for these calls is given here.

For the compound `C[C@@H]1C/C=C/C=C/C=C/C=C/[C@H](O[C@@H]2O[C@H](C)[C@@H](O)[C@H](N)[C@@H]2O)C[C@@H]2O[C@](O)(C[C@@H](O)C[C@H]3O[C@@H]3/C=C/C(=O)O1)C[C@H](O)[C@H]2C(=O)O` [NATAMYCIN], the MIC in test [1] was found to be 6.25 µg/mL (≈ 9.39 µM); in test [3], 6.25 µg/mL (≈ 9.39 µM); in test [4], 3.13 µg/mL (≈ 4.7 µM); in test [5], 6.25 µg/mL (≈ 9.39 µM); in test [6], 6.25 µg/mL (≈ 9.39 µM); in [7], 6.25 µg/mL (≈ 9.39 µM). The MIC is 6.25 µg/mL (≈ 9.39 µM) in [9]; 6.25 µg/mL (≈ 9.39 µM) in test [10]; 6.25 µg/mL (≈ 9.39 µM) in [11]; over 50 µg/mL in test [12]; 25 µg/mL (≈ 37.6 µM) in test [14]; 6.25 µg/mL (≈ 9.39 µM) in [15]. The MIC in test [16] is over 50 µg/mL; in [17], 6.25 µg/mL (≈ 9.39 µM); in test [18] it was 6.25 µg/mL (≈ 9.39 µM); in test [19], 6.25 µg/mL (≈ 9.39 µM); in test [20], 6.25 µg/mL (≈ 9.39 µM). This compound gave an Activity in test [2] of 99.9%. In addition, the outcome in test [8] was Active. Further, the Selectivity Index in [13] came to 18.1.
For the compound `CCCN(CCC)CC(O)COc1cc2oc3cc(OCC(O)CN(CCC)CCC)c(OC)c(CC=C(C)C)c3c(=O)c2c(O)c1CC=C(C)C` (stereo not drawn), the MIC in test [21] was 6.25 to 12.5 µg/mL (≈ 8.62 to 17.2 µM); in test [22], 6.25 to 12.5 µg/mL (≈ 8.62 to 17.2 µM); in [6], 6.25 µg/mL (≈ 8.62 µM); in test [9], 6.25 µg/mL (≈ 8.62 µM); in test [10] it was 6.25 µg/mL (≈ 8.62 µM); in [11] it was 6.25 µg/mL (≈ 8.62 µM). Besides, the MIC is over 50 µg/mL in test [23]; 3.13 µg/mL (≈ 4.32 µM) in [15]; over 50 µg/mL in test [24]; 6.25 to 12.5 µg/mL (≈ 8.62 to 17.2 µM) in test [25]; 3.13 µg/mL (≈ 4.32 µM) in test [18]; 6.25 to 12.5 µg/mL (≈ 8.62 to 17.2 µM) in [26]. In addition, the Selectivity Index in test [13] is over 128.
